In brackets after ≈: the same amount, converted by molar mass. Activity calls are given as the source filed them. The calls are words filed in the database; no cut-off is given here.
Legend:
WI-38 = assay: Cytotoxicity against human WI38 cells assessed as cell growth inhibition incubated for 72 hrs by MTT assay; format: cell-based; conditions: for IC50: Homo sapiens, WI-38, 72 h; for EC100: human, wi-38, 72 h
In short: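 Wi-38 fibroblasts grown in DMEM with 10% FBS and seeded at 5×10^3 per well. Attachment 24 h, then serial concentrations for 72 h at 37°C, 5% CO2. MTT stock (5 mg/mL) added for 3 h at 37°C, DMSO solubilization, absorbance at 570 nm. IC50 estimated.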

MCF7 = assay: Cytotoxicity against human MCF7 cells assessed as cell growth inhibition incubated for 72 hrs by MTT assay; format: functional, cell-based; conditions: MCF7, 72 h
In short: (§1)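 Cells grown in RPMI-1640 with 10% FBS and seeded at 5×10^3 per well. After 24 h, serial concentrations given for 72 h at 37°C, 5% CO2. Then 5 mg/mL MTT stock added for 3 h, formazan dissolved in DMSO, A570 read. IC50 calculated from the curves.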

NFS-60 = assay: Cytotoxicity against mouse NFS60 cells assessed as cell growth inhibition incubated for 72 hrs by MTT assay; format: functional, cell-based; conditions: NFS-60, 72 h; in short: as §1
HepG2 = assay: Cytotoxicity against human HepG2 cells assessed as cell growth inhibition incubated for 72 hrs by MTT assay; format: functional, cell-based; conditions: HepG2, 72 h; in short: as §1
[1] = Selectivity index, ratio of IC50 for human WI38 cells to IC50 for human MCF7 cells; format: toxicity; conditions: WI38 cells versus MCF7 cells, read-out: Ratio IC50
In short: (§2)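 SI calculated as IC50 on normal Wi-38 fibroblasts divided by IC50 on the cancer cell line. Both came from 72 h MTT assays.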

[2] = Selectivity index, ratio of IC50 for human WI38 cells to IC50 for mouse NFS60 cells; in short: as §2
[3] = Selectivity index, ratio of IC50 for human WI38 cells to IC50 for human HepG2 cells; format: toxicity; conditions: WI38 cells versus HepG2 cells, read-out: Ratio IC50; in short: as §2
Staphylococcus aureus [4] = assay: Antimicrobial activity against Staphylococcus aureus ATCC 25923 incubated for 24 hrs by agar well diffusion assay; format: functional
In short: (§3)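 Nutrient agar spread with 100 µL inoculum: bacteria at 1×10^8 CFU/mL, fungi at 1×10^6 CFU/mL. 10 mm wells loaded with 100 µL of compound in DMSO (final 1 mg/mL). Bacteria incubated 24 h at 37 °C, fungi 48 h at 28 °C. Inhibition zones measured in mm. Ciprofloxacin and fluconazole standards at 1 mg/mL, DMSO negative control.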

Enterococcus faecalis = assay: Antimicrobial activity against Enterococcus faecalis ATCC 29212 incubated for 24 hrs by agar well diffusion assay; format: functional; in short: as §3
Pseudomonas aeruginosa = assay: Antimicrobial activity against Pseudomonas aeruginosa ATCC 27853 incubated for 24 hrs by agar well diffusion assay; format: functional; in short: as §3
Escherichia coli [5] = assay: Antimicrobial activity against Escherichia coli ATCC 25922 incubated for 24 hrs by agar well diffusion assay; format: functional; in short: as §3
Candida albicans [6] = assay: Antimicrobial activity against Candida albicans ATCC 90028 incubated for 48 hrs by agar well diffusion assay; format: functional; in short: as §3
Staphylococcus aureus [7] = assay: Antimicrobial activity against Staphylococcus aureus ATCC 25923 incubated for 24 hrs by microdilution assay; format: functional
In short: (§4)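 Two-fold serial dilutions of test solutions made in Mueller Hinton broth and inoculated. Incubated at 37°C for 24 h. MIC taken as the lowest concentration with no growth. Ciprofloxacin is the antibacterial reference, fluconazole the antifungal one, and DMSO the blank.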

Escherichia coli [8] = assay: Antimicrobial activity against Escherichia coli ATCC 25922 incubated for 24 hrs by microdilution assay; format: functional; in short: as §4
Candida albicans [9] = assay: Antimicrobial activity against Candida albicans ATCC 90028 incubated for 24 hrs by microdilution assay; format: functional; in short: as §4

Structure (SMILES)	IC50 (WI-38) [nM]	EC100 (WI-38) [µM]	IC50 (MCF7) [nM]	IC50 (NFS-60) [nM]	IC50 (HepG2) [nM]	selectivity ratio [1]	Ratio IC50 [2]	selectivity ratio [3]	diameter of the inhibition zone (DIZ) (Staphylococcus aureus [4])	diameter of the inhibition zone (DIZ) (Enterococcus faecalis)	diameter of the inhibition zone (DIZ) (Pseudomonas aeruginosa)	diameter of the inhibition zone (DIZ) (Escherichia coli [5])	diameter of the inhibition zone (DIZ) (Candida albicans [6])	MIC (Staphylococcus aureus [7])	MIC (Escherichia coli [8])	MIC (Candida albicans [9]; ATCC 90028, 24 h) [µM]	MIC (Escherichia coli [8]; ATCC 25922, 24 h) [µM]	MIC (Candida albicans [9])	MIC (Staphylococcus aureus [7]; ATCC 25923, 24 h) [µM]
O=C(OC1(C(=O)Nc2ccc([N+](=O)[O-])cc2)CCCCC1)c1ccccc1	246	0.148	903	766	734	0.272	0.322	0.335											
O=C(/C=C/c1ccccc1)OC1(C(=O)Nc2ccc([N+](=O)[O-])cc2)CCCCC1	41	0.0197	57.6	50.5	52.9	0.711	0.811	0.774	inactive	inactive	inactive	inactive	inactive						
O=C(Nc1ccc([N+](=O)[O-])cc1)C1(O)CCCCC1	1220	0.53	664	716	648	1.84	1.705	1.88	inactive	inactive	inactive	12 mm	15 mm	inactive	inactive	1040 (≈ 275 µg/mL)			
CC(=O)Oc1ccccc1C(=O)OC1(C(=O)Nc2ccc([N+](=O)[O-])cc2)CCCCC1	48.4	0.0355	16.9	11.3	17.7	2.86	4.283	2.73	inactive	inactive	16 mm	16 mm	inactive	inactive			2400 (≈ 1020 µg/mL)	inactive	
CCC(=O)OC1(C(=O)Nc2ccc([N+](=O)[O-])cc2)CCCCC1	44.6	0.0169	14.1	6.4	21.5	3.16	6.968	2.07	inactive	inactive	12 mm	inactive	inactive						
O=C(O)c1cn(C2CC2)c2cc(N3CCNCC3)c(F)cc2c1=O [CIPROFLOXACIN]									26 mm	24 mm	40 mm	43 mm					3 (≈ 0.994 µg/mL)		6 (≈ 1.99 µg/mL)
OC(Cn1cncn1)(Cn1cncn1)c1ccc(F)cc1F [FLUCONAZOLE]													29 mm			1 (≈ 0.306 µg/mL)			
O=C(OC1(C(=O)Nc2ccc([N+](=O)[O-])cc2)CCCCC1)c1ccccc1I	396	0.0247	619			0.639													
O=C(OC1(C(=O)Nc2ccc([N+](=O)[O-])cc2)CCCCC1)c1ccc(Cl)cc1	355	0.1128	15	10.3	21.8	23.7	34.466	16.3	inactive	13 mm	16 mm	14 mm	inactive	inactive			1270 (≈ 512 µg/mL)	inactive	

From ChEMBL document CHEMBL4390662, “Design, synthesis and biological evaluation of novel α-acyloxy carboxamides via Passerini reaction as caspase 3/7 activators” (Eur J Med Chem, 2019)
